The values that follow come from ChEMBL document CHEMBL1142075, “Two-year assessment of entecavir resistance in Lamivudine-refractory hepatitis B virus patients reveals different clinical outcomes depending on the resistance substitutions present” (Antimicrob Agents Chemother, 2007).

Assay [1] deals with Hepatitis B virus. Description: Inhibition of HBV replication with RT S78T substitution from Lamivudine refractory patient transfected into HepG2 cells. It is filed as functional, organism-based. An outline of the steps:
(§1)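 HepG2 cells bulk-transfected with full-length HBV phenotyping plasmids cloned from patient isolates, then seeded into wells with compound titration. DMSO vehicle controls and cloned lab wild-type HBV run in parallel each experiment. At 5 days posttransfection, released virions stripped with Nonidet P-40, captured from medium with anti-HBV core antibody, and extracellular replicated virus quantitated. EC50 = concentration giving 50% inhibition.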

Assay [2] concerns Hepatitis B virus. Description: Inhibition of HBV replication with RT L80V substitution and L180M, M204V background from Lamivudine refractory patient transfected into HepG2 cells. The format is functional, organism-based. An outline of the steps: as §1
The subject of assay [3] is Hepatitis B virus. The assay can be described thus: Inhibition of HBV replication with RT V27A substitution and L180M, M204V background from Lamivudine refractory patient transfected into HepG2 cells. The format is functional. An outline of the steps:
as §1

In assay [4] the test system is Hepatitis B virus. Description: Inhibition of HBV replication with RT L228P substitution and M204I background from Lamivudine refractory patient transfected into HepG2 cells. It is filed as functional. An outline of the steps: as §1
Assay [5] has as its system Hepatitis B virus. The assay can be described thus: Inhibition of HBV replication with RT A181T substitution and V173L, L180M, M204V background from Lamivudine refractory patient transfected into HepG2 cells.
Assay [6] relates to Hepatitis B virus. Description: Inhibition of HBV replication with RT D263G substitution from Lamivudine refractory patient transfected into HepG2 cells. It is filed as functional, organism-based. The gist of the method: as §1
Assay [7] relates to Hepatitis B virus. The assay can be described thus: Inhibition of HBV replication with RT M309L substitution from Lamivudine refractory patient transfected into HepG2 cells. It is filed as functional, organism-based. The gist of the method:
as §1

The test system of assay [8] is Hepatitis B virus. Description: Inhibition of HBV replication with RT A200V substitution and L180M, M204I background from Lamivudine refractory patient transfected into HepG2 cells. The format is functional, organism-based. The gist of the method: as §1
Assay [9] deals with Hepatitis B virus. Description: Inhibition of HBV replication with RT C188S substitution and L80I, L180T, M204V background from Lamivudine refractory patient transfected into HepG2 cells. The format is functional, organism-based. The gist of the method:
as §1

For assay [10], the system named is Hepatitis B virus. Description: Inhibition of HBV replication with RT I53F substitution and V173F, L180M, M204V background from Lamivudine refractory patient transfected into HepG2 cells. The format is functional, organism-based. An outline of the steps:
as §1

Assay [11] relates to Hepatitis B virus. Description: Inhibition of HBV replication with RT G295S substitution and L80I, M204I background from Lamivudine refractory patient transfected into HepG2 cells. It is filed as functional. The gist of the method:
as §1

Assay [12] relates to Hepatitis B virus. The assay can be described thus: Inhibition of HBV replication with RT L229W substitution and L180M, M204V background from Lamivudine refractory patient transfected into HepG2 cells. It is filed as functional, organism-based. The gist of the method:
as §1

For assay [13], the system named is Hepatitis B virus. Description: Inhibition of HBV replication with RT A200V substitution and M204I background from Lamivudine refractory patient transfected into HepG2 cells. It is filed as functional, organism-based. The gist of the method:
as §1

Assay [14] deals with Hepatitis B virus. The assay can be described thus: Inhibition of HBV replication with RT V224A substitution and V173L, L180M, M204V background from Lamivudine refractory patient transfected into HepG2 cells. The format is functional. An outline of the steps: as §1
For assay [15], the system named is Hepatitis B virus. Description: Inhibition of HBV replication with RT K168E substitution and M204I background from Lamivudine refractory patient transfected into HepG2 cells. The format is functional. The gist of the method:
as §1

The test system of assay [16] is Hepatitis B virus. The assay can be described thus: Inhibition of HBV replication with RT Q267Stop substitution and L180M, M204V background from Lamivudine refractory patient transfected into HepG2 cells. The format is functional. The gist of the method:
as §1

For assay [17], the system named is Hepatitis B virus. Description: Inhibition of HBV replication with RT A200V substitution from Lamivudine refractory patient transfected into HepG2 cells. It is filed as functional, organism-based. The gist of the method: as §1
In assay [18] the test system is Hepatitis B virus. Description: Inhibition of HBV replication with RT L80I substitution and L180M, M204I background from Lamivudine refractory patient transfected into HepG2 cells. The format is functional, organism-based. An outline of the steps: as §1

Regarding `C=C1[C@H](CO)[C@@H](O)C[C@@H]1n1cnc2c(=O)[nH]c(N)nc21.O` [ENTECAVIR], the concentration for a half-maximal effect (EC50) (usually the concentration that produces a half-maximal response) in the assay with Hepatitis B virus [1] was found to be 2.4 nM; in the assay on Hepatitis B virus [2], 11 nM; in the assay on Hepatitis B virus [5] it was 14.2 nM; in the assay on Hepatitis B virus [6], 5.8 nM; with Hepatitis B virus [7], 4 nM; in the assay with Hepatitis B virus [8], 10.2 nM. Moreover, the EC50 with Hepatitis B virus [9] was 31.2 nM; in the assay with Hepatitis B virus [10] it was 22.3 nM; in the assay on Hepatitis B virus [12] it was 32.9 nM; with Hepatitis B virus [13], 33 nM; in the assay with Hepatitis B virus [17], 7.6 nM; in the assay on Hepatitis B virus [18] it was 45.3 nM. The Inhibition in the assay on Hepatitis B virus [3], with Hepatitis B virus [4], with Hepatitis B virus [11], with Hepatitis B virus [14], in the assay with Hepatitis B virus [15] and in the assay on Hepatitis B virus [16] was less than 10% in each case.
